Measurements reported in ChEMBL document CHEMBL1122581, “Antiviral activity of C-5 substituted tubercidin analogues” (1984).
Converted amounts (≈) assume the structure as drawn.

Assays:
Assay type in all cases: functional
Human alphaherpesvirus 1 = assay: Concentration required to reduce HSV-1 (KOS) induced cytopathogenicity by 50% in primary rabbit kidney cell cultures.
HeLa = assay: Concentration required to cause a microscopically detectable alteration in cell morphology in HeLa cell cultures.; conditions: Homo sapiens, read-out: Min cytotoxic concentration
In short: (§1)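 Uninfected cell monolayers were run in parallel with the antiviral assays and exposed to compound for the same period as the infected cultures. The end point was the lowest concentration giving a microscopically detectable disruption of normal cell morphology.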

Human alphaherpesvirus 2 = assay: Concentration required to reduce HSV-2 (G) induced cytopathogenicity by 50% in primary rabbit kidney cell cultures.
L1210 = assay: Dose required to inhibit proliferation of L-1210 Cells by 50%; conditions: Mus musculus, read-out: ID50 (the source's name)
In short: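 Inhibition of proliferation of murine leukemia L-1210 cells in exponential growth phase. ID50 is the dose inhibiting cell proliferation by 50%, given plus or minus standard deviation.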

Oryctolagus cuniculus = species on record: Oryctolagus cuniculus; assay: Concentration required to cause a microscopically detectable alteration in cell morphology in primary rabbit kidney cell cultures.; conditions: read-out: Min cytotoxic concentration; in short: as §1
Coxsackievirus B4 [1] = assay: Concentration required to reduce coxsackie virus B4 induced cytopathogenicity by 50% in vero cell cultures.; conditions: Enterovirus B
Coxsackievirus B4 [2] = assay: Concentration required to reduce coxsackie virus 4 induced cytopathogenicity by 50% in HeLa cell cultures.; conditions: Enterovirus B
Human respirovirus 3 = assay: Concentration required to reduce parainfluenza virus type 3 induced cytopathogenicity by 50% in vero cell cultures.
Poliovirus 1 = assay: Concentration required to reduce polio virus type 1 induced cytopathogenicity by 50% in HeLa cell cultures.; conditions: Enterovirus C
Vero = assay: Concentration required to cause a microscopically detectable alteration in cell morphology in vero cell cultures.; conditions: Chlorocebus sabaeus, read-out: Min cytotoxic concentration; in short: as §1
Sindbis virus = assay: Concentration required to reduce sindbis virus induced cytopathogenicity by 50% in vero cell cultures.
[3] = test system: Vesicular stomatitis virus; assay: Concentration required to reduce vesicular stomatitis virus induced cytopathogenicity by 50% in primary rabbit kidney cell cultures.
[4] = test system: Mammalian orthoreovirus 1; assay: Concentration required to reduce reovirus type 1 induced cytopathogenicity by 50% in vero cell cultures.
[5] = test system: Vesicular stomatitis virus; assay: Concentration required to reduce vesicular stomatitis virus induced cytopathogenicity by 50% in HeLa cell cultures.

C/C=C/Cc1cn(C2O[C@H](CO)[C@@H](O)[C@H]2O)c2ncnc(N)c12 (some centres undefined)
MIC (Human alphaherpesvirus 1): 20 µg/mL (≈ 62.4 µM) | MCC (HeLa): 1 µg/mL | MIC (Human alphaherpesvirus 2): 150 µg/mL (≈ 468 µM) | IC50 (L1210): 0.63 µg/mL (≈ 1.97 µM) | MCC (Oryctolagus cuniculus): 200 µg/mL | MIC (Coxsackievirus B4 [1]): 2 µg/mL (≈ 6.24 µM) | MIC (Coxsackievirus B4 [2]): 0.2 µg/mL (≈ 0.624 µM) | MIC (Human respirovirus 3): > 1 µg/mL | MIC (Poliovirus 1): 0.2 µg/mL (≈ 0.624 µM) | MCC (Vero): 100 µg/mL | MIC (Sindbis virus): > 40 µg/mL | MIC [3]: > 40 µg/mL | MIC [4]: 2 µg/mL (≈ 6.24 µM) | MIC [5]: 0.07 µg/mL (≈ 0.219 µM)

CCCCc1cn(C2O[C@H](CO)[C@@H](O)[C@H]2O)c2ncnc(N)c12 (some centres undefined)
MIC (Human alphaherpesvirus 1): > 40 µg/mL | MCC (HeLa): > 40 µg/mL | MIC (Human alphaherpesvirus 2): > 40 µg/mL | IC50 (L1210): 81.6 µg/mL (≈ 253 µM) | MCC (Oryctolagus cuniculus): 40 µg/mL | MIC (Coxsackievirus B4 [1]): > 40 µg/mL | MIC (Coxsackievirus B4 [2]): > 40 µg/mL | MIC (Human respirovirus 3): 20 µg/mL (≈ 62 µM) | MIC (Poliovirus 1): > 40 µg/mL | MCC (Vero): > 100 µg/mL | MIC (Sindbis virus): > 40 µg/mL | MIC [3]: > 40 µg/mL | MIC [4]: > 40 µg/mL | MIC [5]: > 40 µg/mL

Nc1ncnc2c1c(Br)cn2[C@@H]1O[C@H](CO)[C@@H](O)[C@H]1O
MIC (Human alphaherpesvirus 1): > 1 µg/mL | MCC (HeLa): 1 µg/mL | MIC (Human alphaherpesvirus 2): > 1 µg/mL | IC50 (L1210): 0.587 µg/mL (≈ 1.7 µM) | MCC (Oryctolagus cuniculus): 1 µg/mL | MIC (Coxsackievirus B4 [1]): > 0.4 µg/mL | MIC (Coxsackievirus B4 [2]): > 0.4 µg/mL | MIC (Human respirovirus 3): > 0.4 µg/mL | MIC (Poliovirus 1): > 0.4 µg/mL | MCC (Vero): 0.4 µg/mL | MIC (Sindbis virus): > 0.4 µg/mL | MIC [3]: > 1 µg/mL | MIC [4]: > 0.4 µg/mL | MIC [5]: > 0.4 µg/mL

Nc1nccc2c1ncn2[C@@H]1C[C@H](CO)[C@H](O)C1O (some centres undefined)
MIC (Human alphaherpesvirus 1): > 400 µg/mL | MCC (HeLa): > 400 µg/mL | MIC (Human alphaherpesvirus 2): 300 µg/mL (≈ 1140 µM) | MCC (Oryctolagus cuniculus): > 200 µg/mL | MIC (Coxsackievirus B4 [1]): 2 µg/mL (≈ 7.57 µM) | MIC (Coxsackievirus B4 [2]): > 400 µg/mL | MIC (Human respirovirus 3): 2 µg/mL (≈ 7.57 µM) | MIC (Poliovirus 1): > 400 µg/mL | MCC (Vero): > 100 µg/mL | MIC (Sindbis virus): 20 µg/mL (≈ 75.7 µM) | MIC [3]: 0.07 µg/mL (≈ 0.265 µM) | MIC [4]: 2 µg/mL (≈ 7.57 µM) | MIC [5]: 0.7 µg/mL (≈ 2.65 µM)

Nc1ncnc2c1c(Cl)cn2[C@@H]1O[C@H](CO)[C@@H](O)[C@H]1O
MIC (Human alphaherpesvirus 1): > 1 µg/mL | MCC (HeLa): 4 µg/mL | MIC (Human alphaherpesvirus 2): > 1 µg/mL | IC50 (L1210): 0.014 µg/mL (≈ 0.0466 µM) | MCC (Oryctolagus cuniculus): 4 µg/mL | MIC (Coxsackievirus B4 [1]): > 1 µg/mL | MIC (Coxsackievirus B4 [2]): > 0.4 µg/mL | MIC (Human respirovirus 3): > 1 µg/mL | MIC (Poliovirus 1): 1 µg/mL (≈ 3.33 µM) | MCC (Vero): 4 µg/mL | MIC (Sindbis virus): > 1 µg/mL | MIC [3]: > 1 µg/mL | MIC [4]: 0.7 µg/mL (≈ 2.33 µM) | MIC [5]: > 1 µg/mL

Nc1ncnc2c1c(I)cn2[C@@H]1O[C@H](CO)[C@@H](O)[C@H]1O [IODOTUBERCIDIN]
MIC (Human alphaherpesvirus 1): 0.02 µg/mL (≈ 0.051 µM) | MCC (HeLa): 1 µg/mL | MIC (Human alphaherpesvirus 2): > 1 µg/mL | IC50 (L1210): 1.25 µg/mL (≈ 3.19 µM) | MCC (Oryctolagus cuniculus): 1 µg/mL | MIC (Coxsackievirus B4 [1]): > 0.4 µg/mL | MIC (Coxsackievirus B4 [2]): > 0.4 µg/mL | MIC (Human respirovirus 3): > 0.4 µg/mL | MIC (Poliovirus 1): > 0.4 µg/mL | MCC (Vero): 1 µg/mL | MIC (Sindbis virus): > 0.4 µg/mL | MIC [3]: > 0.4 µg/mL | MIC [4]: > 0.4 µg/mL | MIC [5]: > 0.4 µg/mL

NC(=O)c1ncn([C@@H]2O[C@H](CO)[C@@H](O)[C@H]2O)n1 [RIBAVIRIN]
MIC (Human alphaherpesvirus 1): > 400 µg/mL | MCC (HeLa): > 400 µg/mL | MIC (Human alphaherpesvirus 2): > 400 µg/mL | IC50 (L1210): 3.18 µg/mL (≈ 13 µM) | MCC (Oryctolagus cuniculus): > 400 µg/mL | MIC (Coxsackievirus B4 [1]): > 400 µg/mL | MIC (Coxsackievirus B4 [2]): 20 µg/mL (≈ 81.9 µM) | MIC (Human respirovirus 3): 20 µg/mL (≈ 81.9 µM) | MIC (Poliovirus 1): 7 µg/mL (≈ 28.7 µM) | MCC (Vero): > 400 µg/mL | MIC (Sindbis virus): 150 µg/mL (≈ 614 µM) | MIC [3]: 70 µg/mL (≈ 287 µM) | MIC [4]: 20 µg/mL (≈ 81.9 µM) | MIC [5]: 4 µg/mL (≈ 16.4 µM)

NC(=O)c1cn([C@@H]2O[C@H](CO)[C@@H](O)[C@H]2O)c2ncnc(N)c12 [SANGIVAMYCIN]
MIC (Human alphaherpesvirus 1): 0.07 µg/mL (≈ 0.226 µM) | MCC (HeLa): 0.4 µg/mL | MIC (Human alphaherpesvirus 2): 0.07 µg/mL (≈ 0.226 µM) | IC50 (L1210): 0.019 µg/mL (≈ 0.0614 µM) | MCC (Oryctolagus cuniculus): > 10 µg/mL | MIC (Coxsackievirus B4 [1]): 0.02 µg/mL (≈ 0.0647 µM) | MIC (Coxsackievirus B4 [2]): > 0.04 µg/mL | MIC (Human respirovirus 3): 0.02 µg/mL (≈ 0.0647 µM) | MIC (Poliovirus 1): 0.07 µg/mL (≈ 0.226 µM) | MCC (Vero): 0.4 µg/mL | MIC (Sindbis virus): 0.2 µg/mL (≈ 0.647 µM) | MIC [3]: 0.02 µg/mL (≈ 0.0647 µM) | MIC [4]: > 0.1 µg/mL | MIC [5]: 0.04 µg/mL (≈ 0.129 µM)

N#Cc1cn([C@@H]2O[C@H](CO)[C@@H](O)[C@H]2O)c2ncnc(N)c12 [TOYOCAMYCIN]
MIC (Human alphaherpesvirus 1): > 0.04 µg/mL | MCC (HeLa): > 0.4 µg/mL | MIC (Human alphaherpesvirus 2): 0.07 µg/mL (≈ 0.24 µM) | IC50 (L1210): 0.006 µg/mL (≈ 0.0206 µM) | MCC (Oryctolagus cuniculus): > 0.04 µg/mL | MIC (Coxsackievirus B4 [1]): > 0.01 µg/mL | MIC (Coxsackievirus B4 [2]): > 0.01 µg/mL | MIC (Human respirovirus 3): > 0.01 µg/mL | MIC (Poliovirus 1): > 0.01 µg/mL | MCC (Vero): 0.04 µg/mL | MIC (Sindbis virus): > 0.01 µg/mL | MIC [3]: > 1 µg/mL | MIC [4]: > 0.01 µg/mL | MIC [5]: 0.07 µg/mL (≈ 0.24 µM)

Nc1ncnc2c1ccn2[C@@H]1O[C@H](CO)[C@@H](O)[C@H]1O [TUBERCIDIN]
MIC (Human alphaherpesvirus 1): 0.07 µg/mL (≈ 0.263 µM) | MCC (HeLa): 0.4 µg/mL | MIC (Human alphaherpesvirus 2): 0.2 µg/mL (≈ 0.751 µM) | IC50 (L1210): 0.04 µg/mL (≈ 0.15 µM) | MCC (Oryctolagus cuniculus): 0.4 µg/mL | MIC (Coxsackievirus B4 [1]): 0.2 µg/mL (≈ 0.751 µM) | MIC (Coxsackievirus B4 [2]): 0.2 µg/mL (≈ 0.751 µM) | MIC (Human respirovirus 3): 0.07 µg/mL (≈ 0.263 µM) | MIC (Poliovirus 1): 0.007 µg/mL (≈ 0.0263 µM) | MCC (Vero): 0.4 µg/mL | MIC (Sindbis virus): 0.2 µg/mL (≈ 0.751 µM) | MIC [3]: 0.007 µg/mL (≈ 0.0263 µM) | MIC [4]: 0.07 µg/mL (≈ 0.263 µM) | MIC [5]: 0.007 µg/mL (≈ 0.0263 µM)
